{
  "source": "paper PMC3286593",
  "about": "(Cancer Chemotherapy and Pharmacology, 2011)",
  "key": {"[1]": {"system": "patients with advanced solid malignancies", "experiment": "Phase I 3 + 3 dose escalation: MTD and dose-limiting toxicities", "type": "in vivo, human", "details": "for Pemetrexed dose at MTD: q3w; for MTD of sunitinib: with pemetrexed 500 mg/m^2 q3w", "method_in_brief": "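Open-label multicentre 3 + 3 escalation. […] A DLT was a grade 3/4 drug-related toxicity in cycle 1 (NCI CTCAE v3.0). MTD was the highest dose with 0/3 or ≤1/6 DLTs.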"}, "[2]": {"system": "patients with advanced solid malignancies", "experiment": "Dose delays, dose reductions and relative dose intensity", "type": "in vivo, human", "details": "for Cycles with dose reductions: Schedule 2/1", "method_in_brief": "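Grade 3/4 toxicity attributed to either drug allowed intra-patient dose reduction at the investigator's discretion, up to 2 reductions per drug. […] Relative dose intensity was actual/intended dose intensity. Results were summarised descriptively per cycle and per patient.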"}, "[3]": {"system": "NSCLC NCI-H460 xenograft models", "details": "cited from earlier work"}, "[4]": {"system": "VEGFR and PDGFR phosphorylation", "details": "cited from earlier work"}, "NSCLC": {"system": "NSCLC", "details": "single-agent sunitinib on Schedule 4/2; cited from earlier work"}, "[5]": {"system": "patients with advanced solid malignancies", "experiment": "Safety: adverse events", "type": "in vivo, human"}, "[6]": {"details": "NSCLC expansion cohort (n = 15)"}},
  "data": [
    {"molecule": "Nc1nc2[nH]cc(CCc3ccc(C(=O)N[C@@H](CCC(=O)O)C(=O)O)cc3)c2c(=O)[nH]1", "note": "[pemetrexed]", "values": [
      {"measurement": "Pemetrexed dose at MTD", "setting": "[1]; with sunitinib 37.5 mg/day CDD schedule", "value": 500, "unit": "mg/m^2"},
      {"measurement": "Pemetrexed dose at MTD", "setting": "[1]; with sunitinib 50 mg/day Schedule 2/1", "value": 500, "unit": "mg/m^2"},
      {"measurement": "Patients with a pemetrexed dose delay", "setting": "[2]; CDD schedule MTD", "value": 12, "unit": "patients"},
      {"measurement": "Patients with a pemetrexed dose reduction to 400 mg/m^2", "setting": "[2]; CDD schedule MTD", "value": 6, "unit": "patients"},
      {"measurement": "Cycles with pemetrexed dose reduction", "setting": "[2]; NSCLC expansion cohort", "value": 6, "unit": "cycles"},
      {"measurement": "Patients with at least one pemetrexed dose reduction to 400 mg/m^2", "setting": "[2]; NSCLC expansion cohort", "value": 3, "unit": "patients"},
      {"measurement": "Cycles with dose reductions", "setting": "[2]", "value": 3, "unit": "cycles"},
      {"measurement": "Cycles with pemetrexed dose reduction", "setting": "[2]; original CDD schedule MTD", "value": 13, "unit": "cycles"},
      {"measurement": "Effect on antitumor activity of sunitinib", "setting": "[3]", "value": "enhanced its antitumor activity"}
    ]},
    {"molecule": "CCN(CC)CCNC(=O)c1c(C)[nH]c(/C=C2\\C(=O)Nc3ccc(F)cc32)c1C", "note": "[sunitinib]", "values": [
      {"measurement": "MTD of sunitinib", "setting": "[1]; CDD schedule", "value": 37.5, "unit": "mg/day"},
      {"measurement": "MTD of sunitinib", "setting": "[1]; Schedule 2/1", "value": 50, "unit": "mg/day"},
      {"measurement": "Patients with a sunitinib dose reduction to 25 mg", "setting": "[2]; CDD schedule MTD", "value": 12, "unit": "patients"},
      {"measurement": "Patients with at least one sunitinib dose delay", "setting": "[2]; CDD schedule MTD", "value": 12, "unit": "patients"},
      {"measurement": "Patients who discontinued sunitinib due to AEs", "setting": "[2]; CDD schedule MTD, abdominal pain, seizure, thrombocytopenia", "value": "Three"},
      {"measurement": "Cycles with sunitinib dose reductions", "setting": "[2]; [6]", "value": 22, "unit": "cycles"},
      {"measurement": "Patients with at least one sunitinib dose reduction to 25 mg", "setting": "[2]; [6]", "value": 7, "unit": "patients"},
      {"measurement": "Cycles with dose reductions", "setting": "[2]", "value": 6, "unit": "cycles"},
      {"measurement": "Cycles with sunitinib dose reductions", "setting": "[2]; original CDD schedule MTD cohort (n = 7)", "value": 23, "unit": "cycles"},
      {"measurement": "Target plasma concentrations required to inhibit VEGFR and PDGFR phosphorylation", "setting": "[4]", "value": "50 to 100", "unit": "ng/mL"},
      {"measurement": "ORR", "setting": "NSCLC", "value": 11.1, "unit": "%"},
      {"measurement": "Tumor growth", "setting": "[3]", "value": "decreased tumor growth"},
      {"measurement": "Serious AEs considered related to sunitinib treatment", "setting": "[5]; CDD schedule at the MTD, one event of each in separate patients", "value": "febrile neutropenia (DLT), pancreatitis, pain, gastroenteritis, and muscular weakness"},
      {"measurement": "Serious AEs considered related to sunitinib treatment", "setting": "[5]; Schedule 2/1, all n = 1", "value": "febrile neutropenia (DLT), tumor perforation, and pyrexia"}
    ]}
  ]
}
